Results from paper PMC7134392 (ChemMedChem, 2018).

Assays:
RAW264.7 cells = test: Toxicity; format: cell-based; conditions: read-out: IC50 Toxicity (Tox.), Alamar blue cell viability
Method in brief: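 RAW264.7 cells were grown in RPMI 1640 with 10% FCS, 50 μM 2-mercaptoethanol and penicillin/streptomycin. Cells were seeded at 50,000 per well in phenol-red-free medium ≥12 h beforehand. In the TNFα assay setting, cells were dosed with test compound from 50 μM to 0.023 μM (three-fold steps) or DMSO. Viability was read by Alamar blue. Means ± SD are from 3 independent experiments.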

[1] = biological target: T1, full-length human estrogen receptor α (Homo sapiens, UniProt P03372); test: Competitive radiometric ligand binding assay, ERα; conditions: relative binding affinity, estradiol = 100; single determinations for RBA < 0.01
T1 sequence (P03372 1-595): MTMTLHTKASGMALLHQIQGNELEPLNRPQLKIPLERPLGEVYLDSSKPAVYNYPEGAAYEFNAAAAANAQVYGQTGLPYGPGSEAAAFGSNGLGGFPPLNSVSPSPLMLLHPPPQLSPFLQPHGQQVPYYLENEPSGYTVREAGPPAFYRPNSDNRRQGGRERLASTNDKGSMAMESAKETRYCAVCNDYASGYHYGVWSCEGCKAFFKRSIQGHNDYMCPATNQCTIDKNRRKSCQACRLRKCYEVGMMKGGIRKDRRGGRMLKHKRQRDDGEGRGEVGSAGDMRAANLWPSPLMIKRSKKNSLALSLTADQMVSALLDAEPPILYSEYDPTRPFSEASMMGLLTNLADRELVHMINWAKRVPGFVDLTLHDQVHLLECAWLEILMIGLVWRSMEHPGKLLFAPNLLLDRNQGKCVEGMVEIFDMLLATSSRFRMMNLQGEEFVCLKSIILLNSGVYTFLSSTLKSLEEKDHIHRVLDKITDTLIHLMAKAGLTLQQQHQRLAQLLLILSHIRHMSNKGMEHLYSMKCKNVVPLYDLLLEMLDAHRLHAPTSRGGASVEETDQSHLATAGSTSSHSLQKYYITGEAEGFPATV

[2] = biological target: full-length human estrogen receptor β (Homo sapiens, UniProt Q92731); test: Competitive radiometric ligand binding assay, ERβ; conditions: relative binding affinity, estradiol = 100; single determinations for RBA < 0.01
Chain of full-length human estrogen receptor β (Q92731 whole entry): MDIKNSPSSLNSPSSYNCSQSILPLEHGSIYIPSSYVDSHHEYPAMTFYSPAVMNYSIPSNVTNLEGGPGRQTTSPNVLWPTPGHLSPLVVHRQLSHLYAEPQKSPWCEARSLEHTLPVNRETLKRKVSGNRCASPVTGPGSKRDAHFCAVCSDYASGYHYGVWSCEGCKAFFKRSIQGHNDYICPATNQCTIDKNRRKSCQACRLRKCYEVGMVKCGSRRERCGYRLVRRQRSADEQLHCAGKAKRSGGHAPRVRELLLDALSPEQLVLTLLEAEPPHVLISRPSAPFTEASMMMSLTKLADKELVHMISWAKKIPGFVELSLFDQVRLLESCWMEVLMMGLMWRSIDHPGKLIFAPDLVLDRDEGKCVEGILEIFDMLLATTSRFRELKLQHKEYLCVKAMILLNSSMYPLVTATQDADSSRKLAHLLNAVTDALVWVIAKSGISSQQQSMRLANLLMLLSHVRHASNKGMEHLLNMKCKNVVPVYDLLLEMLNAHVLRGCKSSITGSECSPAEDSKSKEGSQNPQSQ
Method in brief: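 Full-length human ERβ incubated with radiolabelled estradiol tracer and competing test compound on ice for 18–24 h. Receptor-bound tracer was adsorbed onto hydroxyapatite, washed with buffer, and counted by scintillation. Affinity was expressed as RBA relative to estradiol = 100. Most values are the average of 2–3 determinations ± SD.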

**Q.** With `Cc1c(-c2ccc(O)cc2)nn(-c2ccc(O)cc2)c1-c1ccc(OCCN2CCCCC2)cc1` [Compound 1, methyl-piperidino-pyrazole] as the molecule, how does the IC50 (RAW264.7 cells) read?
**A.** 11.5 ± 2.4 µM

**Q.** What about the “RBA ERα” value [1] of the same molecule?
**A.** 12.0 ± 2.0

**Q.** And the “RBA ERβ” value [2]?
**A.** 0.05 ± 0.01
